According to ChEMBL document CHEMBL3120060, “Synthesis, in vitro anticancer evaluation and in silico studies of novel imidazo[2,1-b]thiazole derivatives bearing pyrazole moieties” (2014):

Experiments:
Format in all cases: functional
SNB-19 = test: Cytotoxicity against human SNB19 cells assessed as cell growth at 10 uM after 48 hrs by SRB assay; conditions: SNB-19, 48 h, read-out: Activity
Method in brief: (§1)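 NCI-60 single-dose screen. Cell lines grown in RPMI 1640 with 5% FBS and 2 mM L-glutamine, plated at 5000–40,000 cells/well according to doubling time, then preincubated 24 h at 37 °C in 5% CO2. Compounds dissolved in DMSO, tested at 10^-5 M for 48 h. Adherent cells fixed with cold TCA (10% final) and stained with 0.4% SRB in 1% acetic acid. Growth expressed as percent of untreated control.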

HT-29 = test: Cytotoxicity against human HT-29 cells assessed as cell growth at 10 uM after 48 hrs by SRB assay; conditions: HT-29, 48 h, read-out: Activity; method in brief: as §1
HCT-15 = test: Cytotoxicity against human HCT15 cells assessed as cell growth at 10 uM after 48 hrs by SRB assay; conditions: HCT-15, 48 h, read-out: Activity; method in brief: as §1
NCI-H23 = test: Cytotoxicity against human NCI-H23 cells assessed as cell growth at 10 uM after 48 hrs by SRB assay; conditions: NCI-H23, 48 h, read-out: Activity; method in brief: as §1
HOP-62 = test: Cytotoxicity against human HOP62 cells assessed as cell growth at 10 uM after 48 hrs by SRB assay; conditions: HOP-62, 48 h, read-out: Activity; method in brief: as §1
SR = test: Cytotoxicity against human SR cells assessed as cell growth at 10 uM after 48 hrs by SRB assay; conditions: read-out: Activity
Method in brief: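 Leukemia line, NCI-60 single-dose screen at 10^-5 M. Cells are grown in RPMI 1640 with 5% FBS and 2 mM L-glutamine, plated by doubling time, and preincubated 24 h at 37 °C with 5% CO2. After 48 h drug exposure, settled cells are fixed with 80% TCA (final 16%) and stained with SRB. Percent growth is calculated against untreated control and time-zero plates.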

K562 = test: Cytotoxicity against human K562 cells assessed as cell growth at 10 uM after 48 hrs by SRB assay; conditions: K562, 48 h, read-out: Activity; method in brief: as §1
HL-60(TB) = test: Cytotoxicity against human HL-60(TB) cells assessed as cell growth at 10 uM after 48 hrs by SRB assay; conditions: HL-60, 48 h, read-out: Activity
Method in brief: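 NCI-60 single-dose screen: cells grown in RPMI 1640 with 5% FBS and 2 mM L-glutamine, plated at 5000–40,000 cells/well, preincubated 24 h at 37 °C, 5% CO2. Compound dissolved in DMSO, tested at 10^-5 M for 48 h. Cells TCA-fixed, sulforhodamine B stained. Growth expressed as percent of untreated control, referenced to time-zero plates.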

MDA-MB-468 = test: Cytotoxicity against human MDA-MB-468 cells assessed as cell growth at 10 uM after 48 hrs by SRB assay; conditions: MDA-MB-468, 48 h, read-out: Activity; method in brief: as §1
BT-549 = test: Cytotoxicity against human BT549 cells assessed as cell growth at 10 uM after 48 hrs by SRB assay; conditions: BT-549, 48 h, read-out: Activity; method in brief: as §1
[1] = Cytotoxicity against human Hs578T cells assessed as cell growth at 10 uM after 48 hrs by SRB assay; conditions: Hs-578T, read-out: Activity; method in brief: as §1
MDA-MB-231 = test: Cytotoxicity against human MDA-MB-231 cells assessed as cell growth at 10 uM after 48 hrs by SRB assay; conditions: MDA-MB-231, 48 h, read-out: Activity; method in brief: as §1
MCF7 = test: Cytotoxicity against human MCF7 cells assessed as cell growth at 10 uM after 48 hrs by SRB assay; conditions: MCF7, 48 h, read-out: Activity; method in brief: as §1
[2] = Cytotoxicity against human UO31 cells assessed as cell growth at 10 uM after 48 hrs by SRB assay; conditions: UO-31, 48 h, read-out: Activity
Method in brief: (§2)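 NCI-60 single-dose screen at 10^-5 M. Adherent lines are grown in RPMI 1640 with 5% FBS and 2 mM L-glutamine, seeded at 5000–40,000 cells/well by doubling time, and preincubated 24 h at 37 °C in 5% CO2. Drug is added from DMSO stock diluted in medium, then 48 h. Cells are fixed in cold TCA (final 10%) for 60 min and stained with 0.4% SRB in 1% acetic acid. Growth is expressed as % of untreated control using time-zero plates.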

RXF 393 = test: Cytotoxicity against human RXF393 cells assessed as cell growth at 10 uM after 48 hrs by SRB assay; conditions: RXF 393, 48 h, read-out: Activity; method in brief: as §1
ACHN = test: Cytotoxicity against human ACHN cells assessed as cell growth at 10 uM after 48 hrs by SRB assay; conditions: read-out: Activity; method in brief: as §1
A498 = test: Cytotoxicity against human A498 cells assessed as cell growth at 10 uM after 48 hrs by SRB assay; conditions: A498, 48 h, read-out: Activity; method in brief: as §1
786-0 = test: Cytotoxicity against human 786-0 cells assessed as cell growth at 10 uM after 48 hrs by SRB assay; conditions: 786-0, 48 h, read-out: Activity; method in brief: as §1
OVCAR-3 = test: Cytotoxicity against human OVCAR3 cells assessed as cell growth at 10 uM after 48 hrs by SRB assay; conditions: OVCAR-3, 48 h, read-out: Activity; method in brief: as §1
IGROV-1 = test: Cytotoxicity against human IGROV1 cells assessed as cell growth at 10 uM after 48 hrs by SRB assay; conditions: IGROV-1, 48 h, read-out: Activity; method in brief: as §1
UACC-62 = test: Cytotoxicity against human UACC62 cells assessed as cell growth at 10 uM after 48 hrs by SRB assay; conditions: UACC-62, 48 h, read-out: Activity; method in brief: as §2
[3] = Cytotoxicity against human UACC257 cells assessed as cell growth at 10 uM after 48 hrs by SRB assay; conditions: UACC-257, 48 h, read-out: Activity; method in brief: as §2
SK-MEL-5 = test: Cytotoxicity against human SK-MEL-5 cells assessed as cell growth at 10 uM after 48 hrs by SRB assay; conditions: SK-MEL-5, 48 h, read-out: Activity; method in brief: as §1
SK-MEL-2 = test: Cytotoxicity against human SK-MEL-2 cells assessed as cell growth at 10 uM after 48 hrs by SRB assay; conditions: SK-MEL-2, 48 h, read-out: Activity; method in brief: as §1
M14 = test: Cytotoxicity against human M14 cells assessed as cell growth at 10 uM after 48 hrs by SRB assay; conditions: M14, 48 h, read-out: Activity; method in brief: as §1
U-251 = test: Cytotoxicity against human U251 cells assessed as cell growth at 10 uM after 48 hrs by SRB assay; conditions: U-251, 48 h, read-out: Activity; method in brief: as §2

Cc1cc(C)n(-c2cn3c(-c4ccc(Cl)cc4)csc3n2)n1
growth at 10 µM (SNB-19): 92.8%
growth at 10 µM (HT-29): 87%
growth at 10 µM (HCT-15): 95.5%
growth at 10 µM (NCI-H23): 91%
growth at 10 µM (HOP-62): 97.1%
growth at 10 µM (SR): 65.8%
growth at 10 µM (K562): 83.1%
growth at 10 µM (HL-60(TB)): 90.2%
growth at 10 µM (MDA-MB-468): 88.5%
growth at 10 µM (BT-549): 113%
growth at 10 µM [1]: 94.3%
growth at 10 µM (MDA-MB-231): 86.4%
growth at 10 µM (MCF7): 85.1%
growth at 10 µM [2]: 89.6%
growth at 10 µM (RXF 393): 93.5%
growth at 10 µM (ACHN): 91%
growth at 10 µM (A498): 85.7%
growth at 10 µM (786-0): 102%
growth at 10 µM (OVCAR-3): 107%
growth at 10 µM (IGROV-1): 108%
growth at 10 µM (UACC-62): 86.9%
growth at 10 µM [3]: 104%
growth at 10 µM (SK-MEL-5): 85.5%
growth at 10 µM (SK-MEL-2): 113%
growth at 10 µM (M14): 101%
growth at 10 µM (U-251): 87.8%

Cc1cc(C)n(-c2cn3c(-c4ccccc4)csc3n2)n1
growth at 10 µM (SNB-19): 96.5%
growth at 10 µM (HT-29): 97.6%
growth at 10 µM (HCT-15): 95%
growth at 10 µM (NCI-H23): 95.4%
growth at 10 µM (HOP-62): 91.4%
growth at 10 µM (SR): 80.9%
growth at 10 µM (K562): 76.8%
growth at 10 µM (HL-60(TB)): 105%
growth at 10 µM (MDA-MB-468): 102%
growth at 10 µM (BT-549): 95.3%
growth at 10 µM [1]: 106%
growth at 10 µM (MDA-MB-231): 86.3%
growth at 10 µM (MCF7): 88.7%
growth at 10 µM [2]: 59.2%
growth at 10 µM (RXF 393): 93.4%
growth at 10 µM (ACHN): 83.8%
growth at 10 µM (A498): 111%
growth at 10 µM (786-0): 98%
growth at 10 µM (OVCAR-3): 101%
growth at 10 µM (IGROV-1): 76.5%
growth at 10 µM (UACC-62): 89.4%
growth at 10 µM [3]: 105%
growth at 10 µM (SK-MEL-5): 94.2%
growth at 10 µM (SK-MEL-2): 97.6%
growth at 10 µM (M14): 95.4%
growth at 10 µM (U-251): 94.7%

O=C1CN2C(c3ccc(Cl)cc3)=CSC2=N1
growth at 10 µM (SNB-19): 100%
growth at 10 µM (HT-29): 88.4%
growth at 10 µM (HCT-15): 93.3%
growth at 10 µM (NCI-H23): 104%
growth at 10 µM (HOP-62): 107%
growth at 10 µM (SR): 77.8%
growth at 10 µM (K562): 79.7%
growth at 10 µM (HL-60(TB)): 94.2%
growth at 10 µM (MDA-MB-468): 106%
growth at 10 µM (BT-549): 89%
growth at 10 µM [1]: 111%
growth at 10 µM (MDA-MB-231): 102%
growth at 10 µM (MCF7): 90.9%
growth at 10 µM [2]: 92.7%
growth at 10 µM (RXF 393): 111%
growth at 10 µM (ACHN): 95%
growth at 10 µM (A498): 70.2%
growth at 10 µM (786-0): 94%
growth at 10 µM (OVCAR-3): 105%
growth at 10 µM (IGROV-1): 95.2%
growth at 10 µM (UACC-62): 88.7%
growth at 10 µM [3]: 96.3%
growth at 10 µM (SK-MEL-5): 105%
growth at 10 µM (SK-MEL-2): 98.2%
growth at 10 µM (M14): 97%
growth at 10 µM (U-251): 94.3%

Cc1ccc(-c2csc3nc(-n4nc(C)cc4C)cn23)cc1
growth at 10 µM (SNB-19): 100%
growth at 10 µM (HT-29): 104%
growth at 10 µM (HCT-15): 101%
growth at 10 µM (NCI-H23): 93.3%
growth at 10 µM (HOP-62): 104%
growth at 10 µM (SR): 81%
growth at 10 µM (K562): 109%
growth at 10 µM (HL-60(TB)): 106%
growth at 10 µM (MDA-MB-468): 112%
growth at 10 µM (BT-549): 125%
growth at 10 µM [1]: 97%
growth at 10 µM (MDA-MB-231): 88.8%
growth at 10 µM (MCF7): 89.7%
growth at 10 µM [2]: 94.4%
growth at 10 µM (RXF 393): 105%
growth at 10 µM (ACHN): 90.7%
growth at 10 µM (A498): 103%
growth at 10 µM (786-0): 105%
growth at 10 µM (OVCAR-3): 115%
growth at 10 µM (IGROV-1): 107%
growth at 10 µM (UACC-62): 90.5%
growth at 10 µM [3]: 108%
growth at 10 µM (SK-MEL-5): 98.9%
growth at 10 µM (SK-MEL-2): 125%
growth at 10 µM (M14): 104%
growth at 10 µM (U-251): 95%

O=C1CC(=O)N(c2cn3c(-c4ccc(Cl)cc4)csc3n2)N1
growth at 10 µM (SNB-19): 90.2%
growth at 10 µM (HT-29): 91.3%
growth at 10 µM (HCT-15): 92.9%
growth at 10 µM (NCI-H23): 97.8%
growth at 10 µM (HOP-62): 104%
growth at 10 µM (SR): 74%
growth at 10 µM (K562): 88.1%
growth at 10 µM (HL-60(TB)): 88.1%
growth at 10 µM (MDA-MB-468): 104%
growth at 10 µM (BT-549): 95.3%
growth at 10 µM [1]: 98.3%
growth at 10 µM (MDA-MB-231): 107%
growth at 10 µM (MCF7): 89%
growth at 10 µM [2]: 111%
growth at 10 µM (RXF 393): 112%
growth at 10 µM (ACHN): 102%
growth at 10 µM (A498): 75.2%
growth at 10 µM (786-0): 96.4%
growth at 10 µM (OVCAR-3): 110%
growth at 10 µM (IGROV-1): 117%
growth at 10 µM (UACC-62): 90.1%
growth at 10 µM [3]: 103%
growth at 10 µM (SK-MEL-5): 99.7%
growth at 10 µM (SK-MEL-2): 101%
growth at 10 µM (M14): 100%
growth at 10 µM (U-251): 91.9%
